Sampled rows, rich in hits. Any-hit rate of the full collection: about 4.9%.
STAT3 inh: STAT3 signaling inhibition; U3A cells, IL-6 STAT3-luciferase reporter, luminescence; host cell line lacks STAT1; inhibition, % at 5.5 µM; actives 0.89% (n = 190,000);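 active means inhibition above the mean inhibition across all screened compounds plus 3 SD, cut at about 44% in these data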
APP 5'UTR act: APP 5'UTR luciferase reporter activation; SH-SY5Y APP 5'UTR luciferase reporter, luminescence; zero percent = DMSO vehicle wells; activation, % at 2 µM; actives 1% (n = 190,000); AID 1276;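 active means activation above a set limit, based on mean plus 3 SD of controls, cut at about 140% in these data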
STAT1 act-1: activators of IFN-gamma induced STAT1 signaling. NIH 3T3 STAT1-luciferase reporter, luminescence; 100% = IFN-gamma alone, no compound. actives 2.6% (n = 200,000). AID 932. activation (% of control), % at 5.5 µM;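 active means activation above the screen-wide mean activation plus 3 SD, cut at about 130% in these data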
STAT3 act-1: activators of IL-6 induced STAT3 signaling | activation (% of control), % at 5.6 µM | AID 871 | actives 0.91% (n = 190,000) | U3A cells, IL-6 STAT3-luciferase reporter, luminescence; 100% = signal with IL-6 EC80 alone;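 active means activation above the screen-wide mean of compound activation plus 3 SD, cut at about 130% in these data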
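Material: human U3A cells carrying STAT3-luciferase construct. Measured by: reporter luminescence signal. Timing: compound 1 h, then IL-6 6 h at 37 °C.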
STAT1 inh-1: reduces IFN-gamma driven STAT1 reporter signal; NIH 3T3 STAT1-luciferase reporter, luminescence; inhibition, % at 5.5 µM; actives 0.35% (n = 200,000);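 active means inhibition above a set limit, the mean inhibition across all tested compounds plus 3 SD, cut at about 34% in these data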
NF-kB neuron act: NF-kB expression increase, human neuronal cells | AID 1239 | NF-kB reporter expression; stronger effect = higher value | actives 1.6% (n = 190,000) | fold change at 12.5 µM; in the data active means fold change above about 3.3
STAT3 act-2: confirmation of STAT3 signaling activators; shares compounds with STAT3 act-1; U3A STAT3-luciferase reporter, IL-6 potentiation, luminescence; U3A cells lack STAT1; 100 means same as IL-6 alone; potentiation (% of control), % at 5.7 µM; actives 64% (n = 1,200); AID 1267;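 active means percent activation of the STAT3 luciferase reporter above a set limit taken from the earlier primary screen, cut at about 130% in these data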
NFkB act STAT3ct: activates NF-kappaB, counter-screen to STAT3 activators; actives 11% (n = 1,200); human cells, NF-kappaB reporter activation; activation (% of control), % at 5.7 µM; shares compounds with STAT3 act-1; AID 1309; in the data active means activation above about 120%;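 further: reporter induced by TNF-alpha stimulation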
STAT1 act-2: STAT1 activation in STAT3 activator counter-screen; shares compounds with STAT3 act-1; NIH 3T3 STAT1-luciferase reporter, IFN-gamma, luminescence; activation (% of control), % at 5.7 µM; actives 13% (n = 1,200); AID 1318;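 active means activation above the solvent-only control well mean plus 3 SD, set per screening run, cut at about 120% in these data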
STAT1 inh-2: confirmation of STAT1 signaling inhibitors; shares compounds with STAT1 inh-1; NIH 3T3 STAT1-luciferase reporter, IFN-gamma, luminescence; inhibition, % at 5.5 µM; actives 55% (n = 200); AID 1263;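 active means triplicate mean inhibition exceeding the hit cutoff computed for the primary STAT1 screen, cut at about 35% in these data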
NFkB inh: inhibits NF-kappaB, counter-screen to STAT1 inhibitors. shares compounds with STAT1 inh-1. HEK293T NF-kB luciferase reporter, TNF-alpha induced, luminescence. inhibition, % at 5.7 µM. actives 30% (n = 200). AID 1303;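 active means inhibition above the mean of solvent-only control wells plus 3 SD of those wells, cut at about 15% in these data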
STAT3 inh 2: counter-screen for STAT1 inhibitors: STAT3 inhibition; shares compounds with STAT1 inh-1; U3A cells, IL-6 STAT3 luciferase reporter, luminescence; cells lacking STAT1; inhibition, % at 5.7 µM; actives 20% (n = 200); AID 1310;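 active means inhibition above the mean of solvent-only control wells plus 3 SD, set per campaign, cut at about 25% in these data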
Hits are given with their value; - = inactive; . = no result shown.

SMILES	STAT3 inh	APP 5'UTR act	STAT1 act-1	STAT3 act-1	STAT1 inh-1	NF-kB neuron act	STAT3 act-2	NFkB act STAT3ct	STAT1 act-2	others
O=C(O)CCn1c(=O)sc2ccccc21	-	-	-	-	-	-	.	.	.
O=C(N/N=C\c1ccccn1)c1ccccc1O	-	-	-	-	-	-	.	.	.
CCn1cc([N+](=O)[O-])c(C(=O)Nc2cc(C)on2)n1	-	-	-	-	-	-	.	.	.
Cc1cccc(-n2ncc3c(NCc4ccccc4)ncnc32)c1	-	-	-	-	-	-	.	.	.
CCC(=O)N1CCN(c2ccc(NC(=O)c3ccccc3)cc2)CC1	-	-	-	-	-	-	.	.	.
O=C(COc1ccccc1Cl)Nc1cc(Cl)ccc1O	-	-	-	166.0	-	-	161.2	-	-
COc1ccc(CNc2ncnc3cc(Cl)ccc23)cc1OC	-	-	-	-	41	-	.	.	.	STAT1 inh-2=35;NFkB inh=-;STAT3 inh 2=-
CCOC(=O)c1cnc(Nc2nc3ccccc3o2)nc1CSc1ncccn1	-	-	-	-	-	.	.	.	.
COCCNC(=O)c1cc2c(-c3ccc(Cl)cc3)nn(C)c2s1	-	-	-	152.3	-	-	138.8	-	-
O=C(CSc1ncccc1-c1nc2ccccc2[nH]1)NCc1ccco1	-	-	-	-	-	-	.	.	.
Oc1ccccc1-c1cc(-c2ccccc2)no1	-	255	-	162	-	12	175	124	-
O=C(NC1CCCC1)c1noc2c1CCCCC2	-	-	-	-	-	-	.	.	.
C(=N\c1nccs1)/c1c[nH]c2ccccc12	-	-	-	167	-	-	-	-	-
O=C(C[n+]1ccc2ccccc2c1)c1ccc(NC(=O)c2ccccc2)cc1	-	-	-	-	-	-	.	.	.
CCC(=O)N(Cc1cc(=O)[nH]c2ccccc12)c1cccc(C)c1	-	-	-	142	-	-	-	-	-
COc1ccccc1CNc1ncnc2cc(Cl)ccc12	-	-	-	-	42	-	.	.	.	STAT1 inh-2=38;NFkB inh=-;STAT3 inh 2=-
CC(C)CC1c2[nH]c3ccccc3c2CCN1C(=O)CCC(=O)N(C)C (centres undefined)	-	-	-	144	-	-	150	-	-
CC(=O)Nc1ccc(NC(=O)CSc2nc3ccccc3o2)cc1	-	-	-	-	-	-	.	.	.
CC(C)NC(=O)c1cc2c(-c3ccc(Cl)cc3)nn(C)c2s1	-	-	-	158.0	-	-	150.3	-	-
CNc1nc(-c2c[nH]c3ccccc23)cs1	-	-	-	160.6	-	-	152.0	-	-
CC(C)(C)C(=O)Nc1ccc(-c2nc3ccccc3c(=O)o2)cc1	-	-	-	-	41	-	.	.	.	STAT1 inh-2=-;NFkB inh=-;STAT3 inh 2=-
O=C(Nc1cc(C(F)(F)F)ccc1N1CCOCC1)C1Cc2ccccc2CN1C(=O)c1ccco1 (centres undefined)	-	-	-	139.3	-	-	-	-	-
COC(=O)c1cnn(-c2nc3c(C)cccc3s2)c1C	-	-	-	140	-	-	134	-	-
Cn1c(=O)oc2cc(S(=O)(=O)NCCC(=O)N3CCc4ccccc43)ccc21	-	-	-	140	-	-	-	-	-
